Bioassay records (PubChem)
TRPC4 PAM – allosteric potentiators of mouse TRPC4 channel; AID 2227; HEK293 TRPC4beta/mu-opioid, DAMGO EC20, Fluo-4 Ca2+ flux; stronger effect = higher value; B-score at 10 µM; 310,000 tested, 0.42% active;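 active = B-score of calcium response area above 5 SD of library B-scores, with initial fluorescence ratio within 5 SD of library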;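 note: B-score of integrated fluorescence ratio over time as area under calcium response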
Target sequence (Q9QUQ5 whole entry, looked up): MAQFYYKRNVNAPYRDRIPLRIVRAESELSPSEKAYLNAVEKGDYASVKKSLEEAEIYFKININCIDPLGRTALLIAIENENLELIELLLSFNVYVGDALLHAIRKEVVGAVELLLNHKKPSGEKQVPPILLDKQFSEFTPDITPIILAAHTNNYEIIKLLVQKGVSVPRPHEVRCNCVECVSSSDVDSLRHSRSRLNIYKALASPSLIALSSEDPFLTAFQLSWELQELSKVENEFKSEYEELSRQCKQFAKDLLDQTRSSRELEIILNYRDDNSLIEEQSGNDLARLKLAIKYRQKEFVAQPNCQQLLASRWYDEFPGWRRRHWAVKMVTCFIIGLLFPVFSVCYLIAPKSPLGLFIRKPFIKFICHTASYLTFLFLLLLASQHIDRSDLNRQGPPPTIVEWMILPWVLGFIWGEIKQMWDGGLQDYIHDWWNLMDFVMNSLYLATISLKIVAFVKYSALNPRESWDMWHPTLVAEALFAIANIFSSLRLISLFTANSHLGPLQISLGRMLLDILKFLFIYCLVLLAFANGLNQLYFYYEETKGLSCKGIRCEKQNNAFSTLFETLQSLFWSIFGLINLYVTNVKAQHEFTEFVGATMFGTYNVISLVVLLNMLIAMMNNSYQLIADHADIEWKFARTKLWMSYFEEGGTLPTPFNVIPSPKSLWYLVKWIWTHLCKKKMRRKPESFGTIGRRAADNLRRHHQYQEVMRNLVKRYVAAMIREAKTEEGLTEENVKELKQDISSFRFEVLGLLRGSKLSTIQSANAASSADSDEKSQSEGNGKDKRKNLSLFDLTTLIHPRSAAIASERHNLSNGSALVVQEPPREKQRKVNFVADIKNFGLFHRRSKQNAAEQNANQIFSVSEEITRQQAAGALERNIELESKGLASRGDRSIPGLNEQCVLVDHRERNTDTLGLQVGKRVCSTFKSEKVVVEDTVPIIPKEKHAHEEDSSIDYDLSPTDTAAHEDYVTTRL
TRPC6 act – activators of mouse TRPC6 channel; Q61143; HEK293-TRPC6 membrane potential dye fluorescence; stronger effect = higher value; B-score at 10 µM; 310,000 tested, 0.13% active;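 active = B-score of the integrated fluorescence ratio above library mean plus 3 SD, and starting fluorescence ratio within library mean plus 5 SD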;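 note: higher score means more depolarization so channel activation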
TRPC6 inhibitor – mouse TRPC6 channel inhibition; HEK293-TRPC6, membrane potential dye, ACh-evoked depolarization; stronger effect = lower value; 310,000 tested, 1.1% active; AID 2553; B-score at 10 µM;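 active = B-score under library mean minus 3 SD, initial fluorescence not abnormally high, positive integrated signal ratio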;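 note: B-score derived from integrated fluorescence ratio over the kinetic read; more negative B-score means stronger inhibition of depolarization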
TRPC4 inh – inhibitors of mouse TRPC4 channel; HEK293 TRPC4beta/mu-opioid, DAMGO-evoked Fluo4 calcium flux; stronger effect = lower value; B-score at 10 µM; 300,000 tested, 0.39% active; AID 2247;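 active = B-score over 3 SD under the library average, no early fluorescence shift, positive overall ratio signal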
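System: stable TRPC4beta/mu-opioid receptor HEK293 cells; Dosing: single-point compound dosing; Measured by: Fluo4 Ca2+ flux fluorescence; Read-out basis: per-well B score of integrated baseline-normalized Fluo4 ratio.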
TRPC4 act – TRPC4 (mouse) channel activation | Q9QUQ5 | HEK293 TRPC4beta/mu-opioid, Fluo4 calcium fluorescence; stronger effect = higher value | B-score at 10 µM | 310,000 tested, 0.49% active | AID 2237;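 active = B-score above 5 SD of library B-scores, and initial fluorescence ratio not above library mean plus 5 SD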;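 note: positive B-score marks a calcium rise read as TRPC4 activation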
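Material: TRPC4beta and mu-opioid receptor HEK293 stable cells | Incubation: 45 min room-temperature Fluo4 loading, 110 s read | Detection: Kinetic Fluo4 calcium fluorescence | Measure: Integrated baseline-normalised fluorescence ratio, converted to per-well B score | Benchmarks: Low control buffer alone, high control maximal DAMGO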
TRPC4 sel inh 2 – mouse TRPC4 off-target activity of TRPC6 inhibitors, second screen. shares compounds with TRPC6 inhibitor. HEK293 TRPC4/MOR, membrane potential dye fluorescence; channel activated by saturating DAMGO dose. inhibition, % at 10 µM. 920 tested, 42% active;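 active = compounds whose fluorescence signal differed from control wells by over 3 SD, either direction, in both duplicate plates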
TRPC4 spec – selectivity of TRPC6 inhibitors: effect on mouse TRPC4; activity change, negative = inhibition, % at 10 µM; shares compounds with TRPC6 inhibitor; HEK293 TRPC4/mu-opioid, membrane potential fluorescence; 920 tested, 61% active;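 active = rise or fall in signal beyond 3 SD of buffer-only wells in both replicate plates, either sign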;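 note: integrated kinetic ratio of fluorescence range over baseline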
HEK293 MPD ctr 2-1 – second counter-screen for TRPC6 inhibitors: parental HEK293 cells; shares compounds with TRPC6 inhibitor; parental HEK293 membrane potential dye fluorescence; maximal acetylcholine challenge after compound addition; 920 tested, 31% active; AID 2779; signal change vs control, % at 10 µM;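 active = membrane potential signal moving either way by over 3 SD of the maximum-effect control, in both duplicate plates, meaning non-specific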
HEK293 MPD ctr-1 – checks TRPC6 inhibitor effects in parental HEK293 cells; shares compounds with TRPC6 inhibitor; parental HEK293 membrane potential dye fluorescence; membrane potential signal change, % at 10 µM; 920 tested, 60% active; AID 2780;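 active = membrane potential signal shifting up or down by more than 3 SD of buffer-only wells, on both duplicate plates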
HEK293 MPD ctr-2 – checks TRPC6 modulator effects in parental HEK293 cells; membrane potential dye fluorescence; shares compounds with TRPC6 inhibitor; AID 488924; membrane potential signal change, % at 10 µM; 2,400 tested, 51% active;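 active = membrane potential signal moves up or down beyond 5 SD from buffer-only wells, on both duplicate plates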
HEK293 MPD ctr 2-2 – parental HEK293 nonspecific activity of TRPC6 modulators, second screen. shares compounds with TRPC6 inhibitor. membrane potential dye fluorescence; after compound, maximal acetylcholine stimulation. inhibition, % at 10 µM. 2,400 tested, 14% active. AID 488926;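 active = membrane potential signal drops by more than 5 SD from the mean control signal, in both duplicate plates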;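 note: plate controls were acetylcholine ECmax control wells for no effect and buffer only wells for full effect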
TRPC4/MOR mod – selectivity of TRPC6 modulators against mouse TRPC4; shares compounds with TRPC6 inhibitor; HEK293 TRPC4/mu-opioid, membrane potential fluorescence; percent change from control (negative = decrease, positive = increase), % at 10 µM; 2,400 tested, 69% active;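 active = membrane potential signal moved up or down beyond 5 SD of buffer control wells, in both duplicate plates, actives on both sides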;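 note: plate controls were assay buffer wells for no effect and DAMGO maximal-effect wells for full effect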
TRPC4 ctr inh 2 – second selectivity test of TRPC6 modulators against mouse TRPC4. HEK293 TRPC4/mu-opioid, membrane potential dye fluorescence; stimulated with maximal-effect DAMGO. 2,400 tested, 55% active. inhibition, % at 10 µM. AID 488928. shares compounds with TRPC6 inhibitor;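 active = drop in membrane potential signal beyond 5 SD of the control wells in both duplicate plates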;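 note: TRPC4 counter screen for TRPC6 hits run under conditions tuned for TRPC6 not TRPC4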
TRPC6 block conf – mouse TRPC6 inhibitor confirmation; shares compounds with TRPC6 inhibitor; 3,300 tested, 43% active; HEK293-TRPC6, membrane potential dye, ACh-evoked depolarization; inhibition, % at 10 µM;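 active = fluorescence ratio falls more than 5 SD below the full-stimulation control mean, in both duplicate runs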;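 note: integrated fluorescence ratio of peak minus minimum over baseline after agonist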
TRPC6 act confirm – confirmation of mouse TRPC6 activators | 2,800 tested, 11% active | AID 488961 | shares compounds with TRPC6 inhibitor | activation, % at 10 µM | HEK293-TRPC6 membrane potential dye fluorescence, FDSS;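 active = ratio signal rise beyond 5 SD above unstimulated control wells' mean, seen in both duplicate runs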;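 note: plate controls were buffer EC0 wells for no effect and acetylcholine ECmax response for full effect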
Starred values were filed as active, the others as inactive; i = inactive; x = no result shown; + = active, no number. Shown are actives, neighbours in structure and some others; about 2.3% of the full set was active somewhere.

SMILES | TRPC4 PAM | TRPC6 act | TRPC6 inhibitor | TRPC4 inh | TRPC4 act | TRPC4 sel inh 2 | TRPC4 spec | HEK293 MPD ctr 2-1 | HEK293 MPD ctr-1 | HEK293 MPD ctr-2 | HEK293 MPD ctr 2-2 | TRPC4/MOR mod | TRPC4 ctr inh 2 | TRPC6 block conf | TRPC6 act confirm
CCOCCCNC(=O)c1c[nH]c2c(CC)cccc2c1=O | i | i | i | i | i | x | x | x | x | x | x | x | x | x | x
N=c1n(CC(=O)c2cccs2)c2ccccc2n1Cc1ccccc1 | i | i | -9.73* | i | i | 33.0%* | i | i | 2.0%* | x | x | x | x | 64.7%* | i
NC(=O)C1CCN(C(=O)CCSCc2ccc(Cl)c(Cl)c2)CC1 | i | i | i | i | i | x | x | x | x | x | x | x | x | x | x
CCOc1ccc(CN(C)C(=O)Cc2c[nH]c3ccccc23)cc1 | i | i | i | i | i | x | x | x | x | x | x | x | x | x | x
COc1cccc(CNc2nc3ccccc3n2CCN2CCCCC2)c1 | i | i | -6.08* | i | i | x | x | x | x | i | i | i | 55.5%* | 35.0%* | i
O=C(c1cccs1)N1CCN=C1SCc1ccc(F)cc1 | i | i | i | i | i | x | x | x | x | x | x | x | x | x | x
NCCCCCc1nnc(SCc2ccc(Cl)c(Cl)c2)o1 | i | i | -6.17* | i | i | x | x | x | x | i | i | i | 66.0%* | 59.5%* | i
Cc1ccc(OS(=O)(=O)c2c(C)nn(C)c2Cl)c(C)c1 | i | i | -6.52* | i | i | x | x | x | x | i | i | i | i | 72.5%* | i
CCc1c(C)c(C#N)c2nc3ccccc3n2c1NC | i | i | i | i | i | x | x | x | x | x | x | x | x | x | x
Cc1cc2nc3s/c(=C/c4ccc(-c5ccccc5C(=O)O)o4)c(=O)n3c2cc1C | 12* | 55.9* | i | i | 143* | x | x | x | x | + | i | 395.0%* | i | i | 720.5%*
Cc1cc(N2CCCC2)nc2ccc(NC(=S)NCCCOC(C)C)cc12 | i | i | -7.13* | i | i | x | x | x | x | -126.5%* | i | -22.0%* | 46.0%* | 42.0%* | i
CCCCOc1c(Br)cc(CNCCCN2CCOCC2)cc1OC | i | i | i | i | i | x | x | x | x | x | x | x | x | x | x
c1ccc2c(c1)CCN(c1ncnc3c1[nH]c1ccccc13)C2 | i | i | -5.72* | i | 86* | x | x | x | x | i | i | i | 63.0%* | i | i
CCN(CC)CCN(C(=O)C1=COCCO1)c1nc2cc3c(cc2s1)OCO3 | i | i | -6.84* | i | i | 51.5%* | -21.6%* | i | -183.5%* | x | x | x | x | i | i
